MEKK2 WT-MEK5 – raises or lowers MEK5 binding to wildtype human MEKK2 PB1 domain | Q9Y2U5 | bead flow cytometry, Alexa488-MEK5 binding to MEKK2 WT; actives lie on both sides | binding response (% of control), % at 10 µM | hit rate 1.1% among 290,000; in the data active means binding response below about 67% or above about 130%
MEKK3 PB1 HTS – MEKK3-MEK5 PB1 interaction, increase or decrease | Q99759 | bead-based flow cytometry, Alexa488-MEK5 binding to MEKK3; actives lie on both sides; 0 = blocked by unlabeled MEK5, 100 = vehicle | binding response (% of control), % at 10 µM | hit rate 1.4% among 290,000 | AID 1529;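 active means binding response more than 3 SD above or below the average of its plate-row segment, actives on both sides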;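 further: Alexa488 bead fluorescence after subtracting the streptavidin-only scavenger bead signal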
Target sequence (Q99759 whole entry, looked up): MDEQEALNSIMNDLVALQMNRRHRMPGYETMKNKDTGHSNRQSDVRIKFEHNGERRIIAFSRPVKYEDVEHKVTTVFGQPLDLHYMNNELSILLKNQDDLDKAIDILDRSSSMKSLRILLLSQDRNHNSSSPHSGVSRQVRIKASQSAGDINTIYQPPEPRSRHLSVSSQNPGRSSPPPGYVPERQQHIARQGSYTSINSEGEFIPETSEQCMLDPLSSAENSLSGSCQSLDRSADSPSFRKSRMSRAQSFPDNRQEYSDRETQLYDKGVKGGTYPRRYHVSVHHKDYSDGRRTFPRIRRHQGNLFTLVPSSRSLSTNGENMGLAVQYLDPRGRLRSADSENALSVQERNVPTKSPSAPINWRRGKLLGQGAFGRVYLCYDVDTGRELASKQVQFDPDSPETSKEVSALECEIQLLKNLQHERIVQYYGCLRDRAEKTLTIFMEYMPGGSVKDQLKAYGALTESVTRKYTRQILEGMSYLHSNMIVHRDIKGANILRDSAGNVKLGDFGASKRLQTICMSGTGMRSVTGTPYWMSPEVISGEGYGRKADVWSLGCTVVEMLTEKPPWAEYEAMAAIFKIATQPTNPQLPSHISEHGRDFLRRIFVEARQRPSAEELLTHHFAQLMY
VIM-2 inh – inhibitors of Pseudomonas aeruginosa VIM-2 metallo-beta-lactamase; AID 1527; inhibition, % at 5.6 µM; hit rate 0.89% among 290,000; purified VIM-2, nitrocefin hydrolysis, epi-absorbance fluorescence;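 active means inhibition above the mean of all tested compounds plus 3 SD, cutoff set per screening run, cut at about 7.5% in these data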;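 further: red hydrolysis product quenches plate fluorescence so inhibitors raise well fluorescence; 0% = enzyme with DMSO and 100% = DMSO without enzyme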
MEKK2mut PB1 HTS – signal of MEK5 binding to mutant human MEKK2 PB1 domain. bead flow cytometry, Alexa488-MEK5 binding to MEKK2 mutant. percent response, % at 10 µM. hit rate 0.35% among 290,000; in the data active means percent response above about 24%, passing the limit was not always enough
IMP-1 inh – blocks Pseudomonas aeruginosa IMP-1 metallo-beta-lactamase; purified IMP-1, nitrocefin hydrolysis, epi-absorbance fluorescence; inhibition, % at 5.6 µM; hit rate 0.45% among 290,000; AID 1556;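 active means inhibition above the mean plus 3 SD of all compounds in the same screening run, cut at about 4.5% in these data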;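 further: 0% = IMP-1 with DMSO and 100% = DMSO wells lacking enzyme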
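Material – recombinant IMP-1 enzyme, purified · Amount – IMP-1 0.2 nM before substrate addition · Medium – HEPES buffer pH 7.1 with ZnSO4 and Brij 35 · Timing – 25 °C, 15 min preincubation, 25 min reaction · Measured by – plate fluorescence quenching by hydrolysis product, ex 480/em 530 nm · Read-out – percent enzyme inhibition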
MEKK2wt confirm – raises or lowers MEK5 binding to wildtype human MEKK2, retest; shares compounds with MEKK3 PB1 HTS; bead flow cytometry, Alexa488-MEK5 binding to MEKK2 WT; actives lie on both sides; binding response (% of control), % at 10 µM; hit rate 2.4% among 5,900; AID 1892; in the data active means binding response below about 16% or above about 210%; inactive means in between
MEKK2mut confirm – signal of MEK5 binding to mutant human MEKK2, retest | shares compounds with MEKK3 PB1 HTS | bead flow cytometry, Alexa488-MEK5 binding to MEKK2 mutant | percent response, % at 10 µM | hit rate 2% among 5,900 | AID 1893; in the data active means percent response mostly above about 71%, no sharp cut-off; inactive means mostly below about 38%;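 further: higher means compound restores mutant binding toward wildtype level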
MEKK3-MEK5 inh – confirmation of inhibitors of MEK5 binding to human MEKK3; binding response (% of control), % at 10 µM; bead flow cytometry, Alexa488-MEK5 binding to MEKK3; active compounds read low; hit rate 1.8% among 5,900; shares compounds with MEKK3 PB1 HTS;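 active means binding response below 72% of control, or above a set upper limit, though filed actives all read lower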;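 further: 100% = DMSO only wells and 0% = binding blocked by excess unlabeled MEK5; lower values mean stronger disruption of MEK5 binding to MEKK3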
* = called active by the depositor; [ ] = dose if it differs, or a comment. An excerpt weighted towards active compounds, which were near 3.4% of everything screened.

Screening COc1ccccc1NS(=O)(=O)c1cc([N+](=O)[O-])ccc1N/N=C/c1c(C)[nH]c2ccccc12 returned MEKK3 PB1 HTS 75, VIM-2 inh -3, MEKK2mut PB1 HTS 67*, IMP-1 inh 0, MEKK2wt confirm 97, MEKK2mut confirm -1 and MEKK3-MEK5 inh 91.
Screening COC(=O)c1ccc(C2c3c(oc4ccc(Cl)cc4c3=O)C(=O)N2CCN2CCOCC2)cc1 (configuration not stated) returned MEKK2 WT-MEK5 128, MEKK3 PB1 HTS 131*, VIM-2 inh -1, MEKK2mut PB1 HTS 28, IMP-1 inh -3, MEKK2wt confirm 99, MEKK2mut confirm 3 and MEKK3-MEK5 inh 102.
For Cc1ccc(C2C(C(=O)c3ccco3)=C(O)C(=O)N2c2nnc(C)s2)cc1 (configuration not stated) the results were MEKK2 WT-MEK5 102, MEKK3 PB1 HTS 100, VIM-2 inh 1, MEKK2mut PB1 HTS 3 and IMP-1 inh 1.
CC1(C)Cc2c(c(-c3ccco3)nc3sc4c(NCC5CCCO5)ncnc4c23)CO1 (configuration not stated) was read as MEKK2 WT-MEK5 102, MEKK3 PB1 HTS 143*, VIM-2 inh -4, MEKK2mut PB1 HTS 0, IMP-1 inh -1, MEKK2wt confirm 104, MEKK2mut confirm 8 and MEKK3-MEK5 inh 102.
O=C(/C=C/c1ccccc1)NC1CCS(=O)(=O)C1 (configuration not stated) was read as MEKK2 WT-MEK5 95, MEKK3 PB1 HTS 72*[inhibitor], VIM-2 inh 0, MEKK2mut PB1 HTS 0, IMP-1 inh -4, MEKK2wt confirm 99, MEKK2mut confirm -5 and MEKK3-MEK5 inh 102.
For Cc1cc(O)ccc1C1(c2ccc(O)cc2C)OC(=O)c2ccccc21 the results were MEKK2 WT-MEK5 101, MEKK3 PB1 HTS 109, VIM-2 inh 0, MEKK2mut PB1 HTS -3 and IMP-1 inh -2.
For COc1ccc(-c2nc(C#N)c(N3CCOCC3)o2)cc1OC the results were MEKK2 WT-MEK5 84, MEKK3 PB1 HTS 77*[inhibitor], VIM-2 inh 3, MEKK2mut PB1 HTS -10, IMP-1 inh -1, MEKK2wt confirm 100, MEKK2mut confirm 2 and MEKK3-MEK5 inh 97.
`Cc1cc(N2CCN(c3ccccc3)CC2)nc(NCc2ccccc2)n1` gave MEKK2 WT-MEK5 168*, MEKK3 PB1 HTS 109, VIM-2 inh -1, MEKK2mut PB1 HTS 18, IMP-1 inh -1, MEKK2wt confirm 161, MEKK2mut confirm 42 and MEKK3-MEK5 inh 109.
For Cc1cc(C)cc(NC(=O)CN(C)S(=O)(=O)c2cccc3nsnc23)c1 the results were MEKK2 WT-MEK5 113, MEKK3 PB1 HTS 107, VIM-2 inh -1, MEKK2mut PB1 HTS 2 and IMP-1 inh -2.
`COCCCN1C(=O)C(=O)/C(=C(/O)c2ccc(OC)cc2)C1c1ccc(O)c(OC)c1` (configuration not stated) gave MEKK2 WT-MEK5 99, MEKK3 PB1 HTS 100, VIM-2 inh -4, MEKK2mut PB1 HTS 3 and IMP-1 inh -5.
`COc1ccc(-c2nnc3ccc(SCC(=O)Nc4nccs4)nn23)cc1OC` gave MEKK2 WT-MEK5 108, MEKK3 PB1 HTS 128*, VIM-2 inh 1, MEKK2mut PB1 HTS 1, IMP-1 inh 0, MEKK2wt confirm 101, MEKK2mut confirm 5 and MEKK3-MEK5 inh 102.
`C#CCOCCOCCOCCNc1nc(N2CCN(C(=O)[C@H](CCC(=O)O)n3cc(C(N)CC(C)C)nn3)CC2)nc(N2CCN(C(=O)[C@H](Cc3ccc(O)cc3)n3cc(C(N)CC(C)C)nn3)CC2)n1` (some centres not stated) gave MEKK2 WT-MEK5 110, MEKK3 PB1 HTS 105, VIM-2 inh -2, MEKK2mut PB1 HTS 9 and IMP-1 inh -3.
For Cc1ccc(N(CN2C(=O)NC(C)(C)C2=O)CN2C(=O)NC(C)(C)C2=O)cc1 the results were MEKK2 WT-MEK5 2.0*[inhibitor], MEKK3 PB1 HTS 2.0*[inhibitor], VIM-2 inh 1, MEKK2mut PB1 HTS -16, IMP-1 inh 0, MEKK2wt confirm 101, MEKK2mut confirm -4 and MEKK3-MEK5 inh 99.
For CC1(C)CC(C)(O)N(Cc2ccccc2)C(=S)N1 (configuration not stated) the results were MEKK2 WT-MEK5 112, MEKK3 PB1 HTS 133*, VIM-2 inh -1, MEKK2mut PB1 HTS 1, IMP-1 inh -6, MEKK2wt confirm 101, MEKK2mut confirm 2 and MEKK3-MEK5 inh 101.
For C/C(Cn1nc([N+](=O)[O-])cc1C)=N\NC(=O)COc1ccccc1[N+](=O)[O-] the results were MEKK2 WT-MEK5 94, MEKK3 PB1 HTS 94, VIM-2 inh -1, MEKK2mut PB1 HTS -4 and IMP-1 inh 0.
`CCc1cccc(C)c1NC(=S)NCc1ccc2c(c1)cc(C)n2C` gave MEKK2 WT-MEK5 72*[inhibitor], MEKK3 PB1 HTS 84, VIM-2 inh -2, MEKK2mut PB1 HTS -3, IMP-1 inh -3, MEKK2wt confirm 104, MEKK2mut confirm 5 and MEKK3-MEK5 inh 105.
`O=C(COc1cccnc1[N+](=O)[O-])N1CCN(S(=O)(=O)c2ccccc2)CC1` gave MEKK2 WT-MEK5 109, MEKK3 PB1 HTS 145*, VIM-2 inh -4, MEKK2mut PB1 HTS 1, IMP-1 inh -2, MEKK2wt confirm 105, MEKK2mut confirm 6 and MEKK3-MEK5 inh 102.
For C=C(C)Cn1c(-c2cccc([N+](=O)[O-])c2)n[nH]c1=S the results were MEKK2 WT-MEK5 102, MEKK3 PB1 HTS 101, VIM-2 inh 3, MEKK2mut PB1 HTS 2 and IMP-1 inh -3.
`CCOC(=O)CNC(=O)CSc1nc(-c2ccccc2)ns1` gave MEKK2 WT-MEK5 113, MEKK3 PB1 HTS 112, VIM-2 inh 0, MEKK2mut PB1 HTS 0 and IMP-1 inh -2.
Nc1cc(=O)[nH]c(SCC(=O)Nc2cccnc2Cl)n1 was read as MEKK2 WT-MEK5 97, MEKK3 PB1 HTS 99, VIM-2 inh -3, MEKK2mut PB1 HTS -5 and IMP-1 inh -3.
For Cc1cccc(S(=O)(=O)NC(Cc2c[nH]c3ccccc23)C(=O)O)c1 (configuration not stated) the results were MEKK2 WT-MEK5 109, MEKK3 PB1 HTS 131*, VIM-2 inh -2, MEKK2mut PB1 HTS 0, IMP-1 inh -1, MEKK2wt confirm 98, MEKK2mut confirm 0 and MEKK3-MEK5 inh 100.
Screening CC(=O)c1ccc(NC(=O)/C(Cl)=C/c2ccccc2)cc1 returned MEKK2 WT-MEK5 105, MEKK3 PB1 HTS 114, VIM-2 inh -4, MEKK2mut PB1 HTS 3 and IMP-1 inh 1.
CCc1ccc(NC(=O)Cc2cn(C)c3ccccc23)cc1 was read as MEKK2 WT-MEK5 106, MEKK3 PB1 HTS 104, VIM-2 inh -4, MEKK2mut PB1 HTS 0 and IMP-1 inh -3.
